Assay results published in ChEMBL document CHEMBL1132114, “Chemical syntheses and biological studies on dimeric chimeras of oxytocin and the V(2)-antagonist, d(CH(2))(5)[D-Ile(2), Ile(4)]arginine vasopressin” (J Med Chem, 1999).

Assays:
Rattus norvegicus [1] = experiment: Excreted total Na+ in 0% water loaded rats after administration of the compound; type: functional
Outline: (§1)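 Conscious male Wistar rats fasted 16 h, given either no water load or tap water at 4% of body weight by stomach catheter; compound given subcutaneously at 50 nmol/kg right after loading. Rats kept in individual metabolic cages, urine collected over 5 h; total Na+ and K+ measured by flame spectrophotometry. Groups of 4–5 rats, 2–3 independent days; mean ± SEM.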

Rattus norvegicus [2] = experiment: Excreted total Na+ in 4% water loaded rats after administration of the compound; type: functional; outline: as §1
Rattus norvegicus [3] = experiment: Volume of excreted urine in 5 h after administration in 0% water loaded rats; type: functional
Outline: (§2)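 Fasted (16 h) conscious male Wistar rats, without water load or loaded by stomach catheter with tap water at 4% of body weight, then dosed subcutaneously at 50 nmol/kg (saline control). Urine collected in individual metabolic cages and total volume recorded over 5 h. Groups of 4–5 rats, 2–3 independent days; mean ± SEM.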

Rattus norvegicus [4] = experiment: Volume of excreted urine in 5 hr after administration in 4% water loaded rats; type: functional; outline: as §2
Rattus norvegicus [5] = organism: Rattus norvegicus; experiment: In vitro uterotonic activity was determined; type: functional
Outline: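 Uterine preparations from Wistar rats estrogenized 24–48 h beforehand were tested in vitro without magnesium ions. Synthetic oxytocin served as standard. Single or cumulative dose–response curves were built, and activity was obtained by comparing threshold doses of standard and analogue. Averages of 3–5 experiments, in IU/mg.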

Rattus norvegicus [6] = experiment: In vivo uterotonic activity in rats; type: functional
Outline: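 In vivo uterotonic test in Wistar rats estrogenized 24–48 h before the experiment, with compounds given intravenously. Synthetic oxytocin served as standard. Activity came from comparing threshold doses on dose–response curves. Averages of 3–5 experiments, in IU/mg.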

Rattus norvegicus [7] = experiment: In vivo pressor response in rats; type: functional
Outline: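 Vasopressor test in phenoxybenzamine-treated male Wistar rats against a synthetic arginine vasopressin standard. Activity came from comparing threshold doses of standard and analogue on dose–response curves. Averages of 3–5 experiments.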

Rattus norvegicus [8] = organism: Rattus norvegicus; experiment: diuresis half-time in 4% water loaded rats; type: functional, organism-based
Outline: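 After a 16-h fast, conscious male Wistar rats received tap water at 4% of body weight by stomach catheter, then compound subcutaneously at 50 nmol/kg. Urine output followed every 15 min for 5 h in metabolic cages. Half-time taken as the time at which half the water load was excreted. Mean ± SEM.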

Rattus norvegicus [9] = experiment: Excreted total K+ in 4% water loaded rats after administration of the compound; type: functional, organism-based; outline: as §1
Rattus norvegicus [10] = experiment: Excreted total K+ in 0% water loaded rats after administration of the compound; type: functional, organism-based; outline: as §1
Rattus norvegicus [11] = experiment: In vivo antidiuretic in conscious rats; type: functional, Urine
Outline: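 Modified Burn test in conscious male Wistar rats fasted 16 h and loaded orally by catheter with tap water (4% of body weight). Compounds or saline injected subcutaneously at 1–100 nmol/kg. Urine collected over 5 h in metabolic cages. Groups of 4–5 rats; each dose run in 2–3 independent experiments.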

Rattus norvegicus [12] = experiment: Volume of excreted urine in 5 hr after administration in 0% water loaded rats; type: functional; outline: as §2
Rattus norvegicus [13] = experiment: In vivo antidiuretic in anesth rats; type: functional, Urine

SMILES	Na (Rattus norvegicus [1]) [µmol]	Na (Rattus norvegicus [2]) [µmol]	Volume of urine (Rattus norvegicus [3]) [mL]	Volume of urine (Rattus norvegicus [4]) [mL]	Uterotonic activity (Rattus norvegicus [5]) [IU mg-1]	Uterotonic activity (Rattus norvegicus [6]) [IU mg-1]	Pressor response (Rattus norvegicus [7]) [IU mg-1]	T1/2 (Rattus norvegicus [8]) [h]	K (Rattus norvegicus [9]) [µmol]	K (Rattus norvegicus [10]) [µmol]	Antidiuretic activity (Rattus norvegicus [11]) [%]	Volume of urine (Rattus norvegicus [12]) [mL]	Antidiuretic activity (Rattus norvegicus [13]) [IU mg-1]
CC[C@@H](C)[C@H]1NC(=O)CC2(CCCCC2)SSC[C@H](N)C(=O)N[C@@H](Cc2ccc(O)cc2)C(=O)N[C@@H]([C@@H](C)CC)C(=O)N[C@@H](CCC(N)=O)C(=O)N[C@@H](CC(N)=O)C(=O)N[C@H](C(=O)N2CCC[C@H]2C(=O)N[C@@H](CC(C)C)C(=O)NCC(N)=O)CSSC[C@@H](C(=O)N2CCC[C@H]2C(=O)N[C@@H](CCCN=C(N)N)C(=O)NCC(N)=O)NC(=O)[C@H](CC(N)=O)NC(=O)[C@H]([C@@H](C)CC)NC(=O)[C@H](Cc2ccccc2)NC1=O	762	375	9.4	14.2	0.22	1.1	0	–	–	–	–	–	–
CC[C@@H](C)[C@H]1NC(=O)[C@H](Cc2ccc(O)cc2)NC(=O)[C@@H](N)CSSC[C@@H](C(=O)N2CCC[C@@H]2C(=O)N[C@@H](CC(C)C)C(=O)NCC(N)=O)NC(=O)[C@H](CC(N)=O)NC(=O)[C@@H](CCC(N)=O)NC(=O)[C@H]([C@@H](C)CC)NC(=O)[C@@H](Cc2ccc(O)cc2)NC(=O)[C@H](N)CSSC[C@H](C(=O)N2CCC[C@H]2C(=O)N[C@H](CC(C)C)C(=O)NCC(N)=O)NC(=O)[C@@H](CC(N)=O)NC(=O)[C@H](CCC(N)=O)NC1=O	–	–	–	–	–	–	–	3.47	231	–	–	–	–
CC[C@H](C)[C@@H]1NC(=O)CC2(CCCCC2)SSC[C@H](N)C(=O)N[C@@H](Cc2ccc(O)cc2)C(=O)N[C@@H]([C@@H](C)CC)C(=O)N[C@@H](CCC(N)=O)C(=O)N[C@@H](CC(N)=O)C(=O)N[C@H](C(=O)N2CCC[C@@H]2C(=O)N[C@@H](CC(C)C)C(=O)NCC(N)=O)CSSC[C@@H](C(=O)N2CCC[C@H]2C(=O)N[C@@H](CCCN=C(N)N)C(=O)NCC(N)=O)NC(=O)[C@H](CC(N)=O)NC(=O)[C@H]([C@@H](C)CC)NC(=O)[C@H](Cc2ccccc2)NC1=O	–	–	–	–	–	–	–	0.7	162	217	–	–	–
CC[C@@H](C)[C@H]1NC(=O)CC2(CCCCC2)SSC[C@@H](C(=O)N2CCC[C@H]2C(=O)N[C@@H](CC(C)C)C(=O)NCC(N)=O)NC(=O)[C@H](CC(N)=O)NC(=O)[C@H](CCC(N)=O)NC(=O)[C@H]([C@@H](C)CC)NC(=O)[C@H](Cc2ccc(O)cc2)NC(=O)[C@@H](N)CSSC[C@@H](C(=O)N2CCC[C@H]2C(=O)N[C@@H](CCCN=C(N)N)C(=O)NCC(N)=O)NC(=O)[C@H](CC(N)=O)NC(=O)[C@H]([C@@H](C)CC)NC(=O)[C@H](Cc2ccccc2)NC1=O	358	480	6.3	13.1	0.8	0.8	0	–	–	–	–	–	–
CC[C@H](C)[C@@H]1NC(=O)[C@H](Cc2ccc(O)cc2)NC(=O)[C@@H](N)CSSC[C@@H](C(=O)N2CCC[C@H]2C(=O)N[C@@H](CC(C)C)C(=O)NCC(N)=O)NC(=O)[C@H](CC(N)=O)NC(=O)[C@H](CCC(N)=O)NC(=O)[C@H]([C@@H](C)CC)NC(=O)[C@H](Cc2ccc(O)cc2)NC(=O)[C@@H](N)CSSC[C@@H](C(=O)N2CCC[C@H]2C(=O)N[C@@H](CC(C)C)C(=O)NCC(N)=O)NC(=O)[C@H](CC(N)=O)NC(=O)[C@H](CCC(N)=O)NC1=O [OXYTOCIN DIMER]	–	1150	–	6.4	1.37	13.8	0.5	–	–	–	~10	–	–
CC[C@@H](C)[C@H]1NC(=O)CC2(CCCCC2)SSC[C@@H](C(=O)N2CCC[C@@H]2C(=O)N[C@@H](CC(C)C)C(=O)NCC(N)=O)NC(=O)[C@H](CC(N)=O)NC(=O)[C@H](CCC(N)=O)NC(=O)[C@H]([C@@H](C)CC)NC(=O)[C@H](Cc2ccc(O)cc2)NC(=O)[C@@H](N)CSSC[C@H](C(=O)N2CCC[C@@H]2C(=O)N[C@H](CCCN=C(N)N)C(=O)NCC(N)=O)NC(=O)[C@@H](CC(N)=O)NC(=O)[C@@H]([C@H](C)CC)NC(=O)[C@@H](Cc2ccccc2)NC1=O	–	–	–	–	–	–	–	0.817	123	200	–	–	–
CC[C@H](C)[C@@H]1NC(=O)[C@H](Cc2ccc(O)cc2)NC(=O)[C@@H](N)CSSC[C@@H](C(=O)N2CCC[C@H]2C(=O)N[C@@H](CC(C)C)C(=O)NCC(N)=O)NC(=O)[C@H](CC(N)=O)NC(=O)[C@H](CCC(N)=O)NC1=O [OXYTOCIN]	563	773	–	11.3	450	450	4.5	2.97	287	202	100	4.8	5
